Test results from PubChem BioAssay AID623920 (The Scripps Research Institute Molecular Screening Center, 2012).
Values joined by “and” are separate entries in the source; they are usually repeats but may differ in a detail not shown here. Equal entries are not always repeated. Active and inactive are the calls of the source.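 Rule for the calls: active = compounds halving RecBCD DNA-cutting activity at 52000 nM or lower IC50; inactive = the rest.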

Target: RecBCD enzyme subunit RecC (Escherichia coli (strain K12)) + RecBCD enzyme subunit RecB (Escherichia coli (strain K12)) (UniProt P07648+P08394)
Sequence (P07648 whole entry, looked up): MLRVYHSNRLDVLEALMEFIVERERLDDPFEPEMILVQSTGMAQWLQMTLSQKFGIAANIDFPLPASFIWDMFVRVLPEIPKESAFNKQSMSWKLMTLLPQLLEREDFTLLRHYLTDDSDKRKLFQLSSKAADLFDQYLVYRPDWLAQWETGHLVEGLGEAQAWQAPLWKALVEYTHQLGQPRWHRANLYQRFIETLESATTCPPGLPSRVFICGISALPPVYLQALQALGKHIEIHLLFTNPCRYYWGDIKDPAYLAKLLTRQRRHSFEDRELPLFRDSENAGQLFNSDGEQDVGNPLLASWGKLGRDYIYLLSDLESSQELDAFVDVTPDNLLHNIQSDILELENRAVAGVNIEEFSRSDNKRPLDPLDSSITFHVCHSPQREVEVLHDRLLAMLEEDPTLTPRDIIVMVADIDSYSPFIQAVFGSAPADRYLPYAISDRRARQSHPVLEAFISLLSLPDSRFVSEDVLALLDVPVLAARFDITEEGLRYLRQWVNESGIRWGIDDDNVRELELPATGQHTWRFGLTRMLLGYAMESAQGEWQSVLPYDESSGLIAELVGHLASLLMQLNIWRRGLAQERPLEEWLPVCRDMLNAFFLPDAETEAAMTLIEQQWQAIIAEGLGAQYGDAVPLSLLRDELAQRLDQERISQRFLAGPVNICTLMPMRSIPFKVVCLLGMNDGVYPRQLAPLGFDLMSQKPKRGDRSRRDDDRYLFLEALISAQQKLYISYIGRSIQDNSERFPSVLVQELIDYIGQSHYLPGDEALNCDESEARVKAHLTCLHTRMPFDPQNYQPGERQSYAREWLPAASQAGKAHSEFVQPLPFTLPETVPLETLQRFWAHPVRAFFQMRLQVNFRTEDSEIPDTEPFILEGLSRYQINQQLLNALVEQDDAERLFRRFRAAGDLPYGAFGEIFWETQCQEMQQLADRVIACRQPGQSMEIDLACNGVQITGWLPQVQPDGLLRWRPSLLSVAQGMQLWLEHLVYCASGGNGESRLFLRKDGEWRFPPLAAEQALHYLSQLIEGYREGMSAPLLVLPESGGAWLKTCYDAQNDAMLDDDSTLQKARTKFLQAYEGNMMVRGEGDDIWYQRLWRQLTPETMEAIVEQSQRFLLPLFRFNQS
Sequence (P08394 whole entry, looked up): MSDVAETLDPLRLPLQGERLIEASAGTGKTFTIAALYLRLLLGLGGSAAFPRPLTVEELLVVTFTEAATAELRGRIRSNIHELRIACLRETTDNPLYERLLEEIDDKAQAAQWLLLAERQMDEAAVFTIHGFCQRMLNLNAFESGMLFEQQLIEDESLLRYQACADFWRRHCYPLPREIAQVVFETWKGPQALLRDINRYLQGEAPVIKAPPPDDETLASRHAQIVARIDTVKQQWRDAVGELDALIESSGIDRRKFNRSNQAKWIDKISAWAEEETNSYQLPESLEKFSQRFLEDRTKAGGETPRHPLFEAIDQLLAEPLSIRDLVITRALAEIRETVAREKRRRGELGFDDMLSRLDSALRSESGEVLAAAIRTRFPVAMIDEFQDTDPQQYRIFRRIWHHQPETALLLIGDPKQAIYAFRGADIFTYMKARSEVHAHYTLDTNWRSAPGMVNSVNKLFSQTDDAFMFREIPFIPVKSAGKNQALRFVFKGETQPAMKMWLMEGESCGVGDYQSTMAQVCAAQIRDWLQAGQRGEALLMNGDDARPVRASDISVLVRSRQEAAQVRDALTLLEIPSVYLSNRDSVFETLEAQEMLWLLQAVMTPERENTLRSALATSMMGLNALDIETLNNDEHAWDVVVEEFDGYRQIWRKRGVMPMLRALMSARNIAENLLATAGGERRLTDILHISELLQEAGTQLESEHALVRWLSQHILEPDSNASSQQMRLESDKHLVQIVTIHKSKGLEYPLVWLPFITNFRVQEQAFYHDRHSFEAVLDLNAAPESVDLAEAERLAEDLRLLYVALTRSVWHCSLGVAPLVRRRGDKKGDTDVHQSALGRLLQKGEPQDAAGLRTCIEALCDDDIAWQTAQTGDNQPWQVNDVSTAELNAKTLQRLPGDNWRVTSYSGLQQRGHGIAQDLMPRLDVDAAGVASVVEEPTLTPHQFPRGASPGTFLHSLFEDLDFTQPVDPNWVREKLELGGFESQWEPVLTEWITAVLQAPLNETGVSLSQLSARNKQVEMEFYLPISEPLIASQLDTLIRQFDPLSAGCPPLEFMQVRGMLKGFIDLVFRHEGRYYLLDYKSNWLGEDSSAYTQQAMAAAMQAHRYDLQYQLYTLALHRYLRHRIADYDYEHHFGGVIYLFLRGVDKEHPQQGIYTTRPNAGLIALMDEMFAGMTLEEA
Experiment: purified RecBCD nuclease inhibitors, dose response, counter-screen for AddAB inhibitor project, biochemical, radioactivity readout, powder samples (AID 623920)
Conditions: [3H] dsDNA nuclease, TCA-soluble radioactivity
Outline: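 System – purified E. coli RecBCD · Input – RecBCD enzyme at 0.15 units (4.5 nM) per reaction · Reagent – [3H] T7 dsDNA, 6 µM nucleotides · Timing – compound with enzyme on ice first, nuclease reaction 20 min at 37 °C · Signal – TCA-soluble radioactivity by scintillation · Replication – triplicate measurement per compound dose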

| Compound | IC50 |
| --- | --- |
| N#Cc1c(NC(=O)c2ccccc2)sc2c1CCC2 | > 100 µM (inactive) |
| CCn1cc(C(=O)O)c(=O)c2cnc(N3CCN(C(=S)NCc4ccccc4)CC3)nc21 | 20 µM |
| CCn1cc(C(=O)O)c(=O)c2cnc(N3CCN(C(=S)NC(C)c4ccccc4)CC3)nc21 (stereo unspecified) | 18 µM |
| NC(=O)c1ccsc1NC(=O)COC(=O)c1ccc([N+](=O)[O-])o1 | > 100 µM (inactive) |
| O=C(OCC(=O)c1cccs1)c1ccc([N+](=O)[O-])o1 | > 100 µM (inactive) |
| CCn1cc(C(=O)O)c(=O)c2cnc(N3CCN(C(=S)Nc4ccc(Cl)cc4)CC3)nc21 | 11 µM |
| Cc1sc(NC(=O)c2ccc(Br)o2)c(C#N)c1C | 47 µM |
| N#Cc1c(NC(=O)c2ccco2)sc2c1CCC2 | inactive |
| N#Cc1c(NC(=O)c2ccc(-c3ccccc3[N+](=O)[O-])o2)sc2c1CCCC2 | > 100 µM (inactive) |
| COC(=O)c1c(-c2ccccc2)csc1NC(=O)c1cnccn1 | 22 µM |
| CCn1cc(C(=O)O)c(=O)c2cc(F)c(N3CCN(C(=S)Nc4cccc(C(F)(F)F)c4)CC3)cc21 | 3 µM |
| N#Cc1c(NC(=O)c2cnccn2)sc2c1CCCC2 | 33 µM and 42 µM |
| O=C(Nc1cccc(NC(=O)c2ccccc2Cl)c1)c1ccc([N+](=O)[O-])o1 | > 100 µM (inactive) |
| CCn1cc(C(=O)O)c(=O)c2cc(F)c(N3CCN(C(=S)Nc4ccccc4C(F)(F)F)CC3)cc21 | 40 µM |
| C=CCn1c(Sc2ncc([N+](=O)[O-])s2)n[nH]c1=O | > 166 µM (inactive) |
| N#Cc1c(NC(=O)c2ccc([N+](=O)[O-])o2)sc2c1CCC2 | 51 µM |

| Compound | IC50 |
| --- | --- |
| CCn1cc(C(=O)O)c(=O)c2cnc(N3CCN(C(=S)Nc4cccc(C(F)(F)F)c4)CC3)nc21 | 4 µM |
| N#Cc1c(NC(=O)c2cccc(F)c2)sc2c1CCCC2 | > 100 µM (inactive) |
| CCn1cc(C(=O)O)c(=O)c2cnc(N3CCN(C(=S)NC(=O)c4cccc(C)c4)CC3)nc21 | 9 µM |
| CC(=O)Nc1ccc2nc(NC(=O)c3ccc([N+](=O)[O-])o3)sc2c1 | > 100 µM (inactive) |
| CCn1cc(C(=O)O)c(=O)c2cnc(N3CCN(C(=S)Nc4ccccc4C(F)(F)F)CC3)nc21 | 13 µM and 40 µM |
| CCn1cc(C(=O)O)c(=O)c2cnc(N3CCN(C(=S)NC4CC5CCC4C5)CC3)nc21 (stereo unspecified) | inactive |
| Cc1ccc(C(=O)Nc2sc3c(c2C#N)CCCCC3)o1 | > 100 µM (inactive) |
| Cc1ccc2nc(/C(C#N)=C\c3ccc([N+](=O)[O-])o3)[nH]c2c1 | > 100 µM (inactive) |
| CNC(=O)c1c(NC(=O)c2nc(SCc3ccccc3)ncc2Cl)sc2c1CCCC2 | inactive |
| CC1(C)Cc2c(sc(NC(=O)c3ccco3)c2C#N)CO1 | > 100 µM (inactive) |
| N#Cc1c(NC(=O)c2ccccc2C(=O)O)sc2c1CCCC2 | > 100 µM (inactive) |
| Cc1cccnc1NC(=O)c1ccc([N+](=O)[O-])o1 | > 100 µM (inactive) |
| O=C(Nc1ccc(N2CCOCC2)cc1)c1ccc([N+](=O)[O-])o1 | > 100 µM (inactive) |
| O=C(NCc1cccnc1)c1ccc([N+](=O)[O-])o1 | > 100 µM (inactive) |
| O=C(Nc1ncccn1)c1ccc([N+](=O)[O-])o1 | > 100 µM (inactive) |
